Laboratory results from ChEMBL document CHEMBL4002590, “Design and Synthesis of a Pan-Janus Kinase Inhibitor Clinical Candidate (PF-06263276) Suitable for Inhaled and Topical Delivery for the Treatment of Inflammatory Diseases of the Lungs and Skin” (J Med Chem, 2017).
pIC50: −log10 of the molar value. Calls of active or inactive are those of the source. The rule behind the calls is not given here.

How the values were obtained:
[1] = target: Tyrosine-protein kinase JAK1 (Homo sapiens, UniProt P23458); experiment: Inhibition of GST tagged human recombinant JAK1 catalytic domain expressed in baculovirus using peptide substrate preincubated for 60 mins followed by substrate addition and measured after 60 mins by microfluidic assay
Chain of Tyrosine-protein kinase JAK1 (P23458 whole entry, the tested form may be a part): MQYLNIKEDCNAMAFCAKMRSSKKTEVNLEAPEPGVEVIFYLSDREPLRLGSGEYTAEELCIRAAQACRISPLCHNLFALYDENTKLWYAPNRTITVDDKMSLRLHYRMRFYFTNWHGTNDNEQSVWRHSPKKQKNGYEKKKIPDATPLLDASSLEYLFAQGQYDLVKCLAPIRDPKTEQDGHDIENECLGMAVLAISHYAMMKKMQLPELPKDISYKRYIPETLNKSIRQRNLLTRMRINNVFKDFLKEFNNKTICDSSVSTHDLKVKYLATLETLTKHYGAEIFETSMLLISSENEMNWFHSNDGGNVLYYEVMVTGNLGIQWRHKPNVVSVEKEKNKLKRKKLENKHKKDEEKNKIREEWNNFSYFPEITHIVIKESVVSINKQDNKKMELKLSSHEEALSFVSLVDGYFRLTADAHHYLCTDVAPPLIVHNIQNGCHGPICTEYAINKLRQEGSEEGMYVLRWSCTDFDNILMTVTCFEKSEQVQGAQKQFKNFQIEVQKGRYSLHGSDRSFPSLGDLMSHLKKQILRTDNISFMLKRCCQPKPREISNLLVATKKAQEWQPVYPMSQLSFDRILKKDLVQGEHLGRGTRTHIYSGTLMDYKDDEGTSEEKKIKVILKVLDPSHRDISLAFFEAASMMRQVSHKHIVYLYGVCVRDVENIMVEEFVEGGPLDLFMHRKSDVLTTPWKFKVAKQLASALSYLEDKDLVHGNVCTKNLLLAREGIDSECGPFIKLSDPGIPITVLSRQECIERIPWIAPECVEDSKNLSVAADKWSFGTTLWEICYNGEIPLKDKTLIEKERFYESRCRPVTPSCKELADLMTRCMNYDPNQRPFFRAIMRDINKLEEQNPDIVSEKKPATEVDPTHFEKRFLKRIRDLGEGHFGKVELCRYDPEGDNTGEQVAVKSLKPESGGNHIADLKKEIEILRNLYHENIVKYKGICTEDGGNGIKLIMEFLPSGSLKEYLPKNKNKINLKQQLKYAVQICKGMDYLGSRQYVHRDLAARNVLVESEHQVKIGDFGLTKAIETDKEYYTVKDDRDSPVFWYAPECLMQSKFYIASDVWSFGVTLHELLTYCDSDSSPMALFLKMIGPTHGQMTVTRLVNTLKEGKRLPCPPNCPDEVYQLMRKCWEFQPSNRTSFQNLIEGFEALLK

[2] = target: Non-receptor tyrosine-protein kinase TYK2 (Homo sapiens, UniProt P29597); experiment: Inhibition of Tyk2 (unknown origin) using peptide substrate preincubated for 60 mins followed by substrate addition and measured after 60 mins by microfluidic assay
Chain of Non-receptor tyrosine-protein kinase TYK2 (P29597 whole entry): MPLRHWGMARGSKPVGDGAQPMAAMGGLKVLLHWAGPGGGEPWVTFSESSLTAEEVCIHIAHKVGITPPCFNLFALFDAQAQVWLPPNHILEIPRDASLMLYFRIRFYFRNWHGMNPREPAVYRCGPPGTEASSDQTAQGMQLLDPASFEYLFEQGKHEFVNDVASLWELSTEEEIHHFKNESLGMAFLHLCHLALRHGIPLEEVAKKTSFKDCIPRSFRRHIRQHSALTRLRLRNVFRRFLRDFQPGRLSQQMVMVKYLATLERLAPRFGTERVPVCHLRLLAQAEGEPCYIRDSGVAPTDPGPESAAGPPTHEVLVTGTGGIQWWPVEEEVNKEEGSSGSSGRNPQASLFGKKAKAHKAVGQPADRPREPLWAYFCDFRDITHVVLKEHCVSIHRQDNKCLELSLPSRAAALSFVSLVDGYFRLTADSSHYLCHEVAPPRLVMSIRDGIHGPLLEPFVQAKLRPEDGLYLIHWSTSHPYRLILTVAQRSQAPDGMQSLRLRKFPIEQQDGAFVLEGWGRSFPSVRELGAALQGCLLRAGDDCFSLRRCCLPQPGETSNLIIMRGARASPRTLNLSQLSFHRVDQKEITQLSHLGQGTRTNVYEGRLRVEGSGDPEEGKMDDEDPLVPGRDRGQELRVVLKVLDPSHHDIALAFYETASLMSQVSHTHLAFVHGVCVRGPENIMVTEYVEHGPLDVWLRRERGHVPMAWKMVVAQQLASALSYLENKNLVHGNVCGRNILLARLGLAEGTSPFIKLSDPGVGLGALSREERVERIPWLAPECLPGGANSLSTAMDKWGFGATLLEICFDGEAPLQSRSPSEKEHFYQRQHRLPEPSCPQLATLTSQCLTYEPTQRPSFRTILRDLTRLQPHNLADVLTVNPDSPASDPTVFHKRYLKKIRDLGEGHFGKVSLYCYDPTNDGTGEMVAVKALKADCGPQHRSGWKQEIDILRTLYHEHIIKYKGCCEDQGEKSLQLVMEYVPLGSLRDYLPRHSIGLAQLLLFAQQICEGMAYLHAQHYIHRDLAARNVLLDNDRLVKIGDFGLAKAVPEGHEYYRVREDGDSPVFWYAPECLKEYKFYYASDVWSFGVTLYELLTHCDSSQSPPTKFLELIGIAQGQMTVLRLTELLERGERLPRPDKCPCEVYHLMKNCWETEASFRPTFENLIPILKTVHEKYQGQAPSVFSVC
Outline: (§1)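 Caliper microfluidic assay of peptide-substrate phosphorylation by the relevant JAK enzyme, run at 1 mM ATP; IC50 values are geometric means of at least three determinations.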

[3] = target: T1, Janus Kinase (JAK) (Homo sapiens, UniProt P52333+P23458+O60674+P29597); experiment: Inhibition of JAK in human PBMC assessed as reduction in human recombinant IL-2/mouse anti-human CD3 stimulated IFNgamma production preincubated for 1 hr followed by IL2/CD3 stimulation measured after 18 hrs by ELISA
T1 sequence (O60674 whole entry, looked up, one chain of several): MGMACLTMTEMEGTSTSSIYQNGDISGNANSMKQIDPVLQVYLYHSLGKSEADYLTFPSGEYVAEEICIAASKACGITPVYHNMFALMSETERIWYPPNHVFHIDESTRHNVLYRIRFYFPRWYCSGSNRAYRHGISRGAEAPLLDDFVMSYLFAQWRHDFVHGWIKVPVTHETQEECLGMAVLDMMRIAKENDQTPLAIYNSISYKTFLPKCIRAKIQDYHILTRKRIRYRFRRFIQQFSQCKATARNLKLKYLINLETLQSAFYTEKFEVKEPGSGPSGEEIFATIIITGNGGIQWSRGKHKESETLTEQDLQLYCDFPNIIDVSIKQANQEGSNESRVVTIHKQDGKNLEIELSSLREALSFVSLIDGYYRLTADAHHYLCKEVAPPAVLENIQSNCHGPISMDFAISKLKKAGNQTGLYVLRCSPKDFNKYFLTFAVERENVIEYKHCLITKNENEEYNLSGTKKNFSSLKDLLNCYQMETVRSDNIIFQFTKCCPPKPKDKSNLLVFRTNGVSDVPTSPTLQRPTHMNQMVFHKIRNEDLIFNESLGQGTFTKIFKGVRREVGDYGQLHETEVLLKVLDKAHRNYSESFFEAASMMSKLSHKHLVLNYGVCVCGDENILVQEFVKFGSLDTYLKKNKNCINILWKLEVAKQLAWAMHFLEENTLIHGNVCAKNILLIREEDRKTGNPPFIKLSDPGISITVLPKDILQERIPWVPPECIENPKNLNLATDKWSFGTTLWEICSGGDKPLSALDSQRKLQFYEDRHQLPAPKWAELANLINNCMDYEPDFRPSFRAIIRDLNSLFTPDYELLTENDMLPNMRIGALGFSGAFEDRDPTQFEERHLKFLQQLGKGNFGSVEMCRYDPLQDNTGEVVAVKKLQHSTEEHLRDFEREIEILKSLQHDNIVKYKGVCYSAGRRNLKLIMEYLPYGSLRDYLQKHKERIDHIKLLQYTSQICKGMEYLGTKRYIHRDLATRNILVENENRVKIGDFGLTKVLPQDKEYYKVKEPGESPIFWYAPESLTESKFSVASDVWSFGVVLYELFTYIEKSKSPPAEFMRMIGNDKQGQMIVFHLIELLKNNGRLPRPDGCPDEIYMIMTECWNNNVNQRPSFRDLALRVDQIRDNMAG
T1 sequence (P23458 whole entry, looked up, one chain of several): as the sequence (P23458 whole entry, the tested form may be a part) above
T1 sequence (P29597 whole entry, looked up, one chain of several): as the sequence (P29597 whole entry) above
Outline: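 Primary PBMCs stimulated with IL-2; inhibition of IFNγ release measured. IC50 values are geometric means of at least three determinations.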

[4] = target: T2, Tyrosine-protein kinase JAK3 (Homo sapiens, UniProt P52333); experiment: Inhibition of GST tagged human recombinant JAK3 catalytic domain expressed in baculovirus using peptide substrate preincubated for 60 mins followed by substrate addition and measured after 60 mins by microfluidic assay; outline: as §1
T2 sequence (P52333 whole entry): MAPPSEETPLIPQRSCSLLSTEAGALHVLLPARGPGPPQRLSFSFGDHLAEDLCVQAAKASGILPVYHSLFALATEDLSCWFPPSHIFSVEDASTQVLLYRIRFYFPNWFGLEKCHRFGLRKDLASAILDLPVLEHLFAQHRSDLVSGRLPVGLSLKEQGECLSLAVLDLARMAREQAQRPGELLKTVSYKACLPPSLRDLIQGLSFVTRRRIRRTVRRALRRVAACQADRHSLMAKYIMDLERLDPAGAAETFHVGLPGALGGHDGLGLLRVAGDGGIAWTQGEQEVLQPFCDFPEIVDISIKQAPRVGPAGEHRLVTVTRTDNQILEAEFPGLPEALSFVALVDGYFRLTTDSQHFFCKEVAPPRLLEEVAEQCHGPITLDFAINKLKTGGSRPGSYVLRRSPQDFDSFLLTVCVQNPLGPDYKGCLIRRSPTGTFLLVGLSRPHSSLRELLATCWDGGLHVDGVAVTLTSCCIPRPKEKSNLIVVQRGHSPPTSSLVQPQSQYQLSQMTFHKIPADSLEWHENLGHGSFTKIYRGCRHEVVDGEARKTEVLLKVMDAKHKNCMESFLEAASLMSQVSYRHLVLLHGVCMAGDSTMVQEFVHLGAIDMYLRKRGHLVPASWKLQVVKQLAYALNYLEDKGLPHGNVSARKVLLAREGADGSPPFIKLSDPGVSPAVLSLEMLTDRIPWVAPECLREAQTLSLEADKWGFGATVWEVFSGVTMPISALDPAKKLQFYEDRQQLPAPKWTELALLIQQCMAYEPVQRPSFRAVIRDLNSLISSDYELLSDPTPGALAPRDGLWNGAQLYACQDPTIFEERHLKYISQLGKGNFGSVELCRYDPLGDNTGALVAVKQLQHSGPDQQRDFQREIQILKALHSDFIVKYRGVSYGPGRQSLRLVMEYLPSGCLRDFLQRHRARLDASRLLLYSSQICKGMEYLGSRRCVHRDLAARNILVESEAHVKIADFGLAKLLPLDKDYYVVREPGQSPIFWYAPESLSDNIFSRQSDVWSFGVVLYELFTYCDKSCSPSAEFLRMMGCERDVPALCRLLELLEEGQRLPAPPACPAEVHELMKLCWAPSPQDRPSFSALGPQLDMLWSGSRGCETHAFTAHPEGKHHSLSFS

[5] = target: Tyrosine-protein kinase JAK2 (Homo sapiens, UniProt O60674); experiment: Inhibition of GST tagged human recombinant JAK2 catalytic domain expressed in baculovirus using peptide substrate preincubated for 60 mins followed by substrate addition and measured after 60 mins by microfluidic assay; outline: as §1
Chain of Tyrosine-protein kinase JAK2 (O60674 whole entry, the tested form may be a part): as the sequence (O60674 whole entry, looked up, one chain of several) above

[6] = Thermodynamic solubility of the compound in pH 7.4 water buffer using crystalline solid sample; format: physicochemical; conditions: read-out: Therm_solubility
Outline: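 Thermodynamic solubility measured from crystalline solid in water buffered at pH 7.4.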

[7] = target: T1, Janus Kinase (JAK)
[8] = Aqueous solubility of the compound; format: physicochemical; conditions: buffer
[9] = system: Liver; experiment: Metabolic stability in human liver microsomes assessed per mg protein; format: ADME, microsome
Outline: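 Metabolic stability measured as turnover in human liver microsomes.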

[10] = target: T3, Tyrosine-protein kinase JAK3 (Homo sapiens) (UniProt P52333); experiment: Inhibition of GST tagged human recombinant JAK3 catalytic domain expressed in baculovirus assessed as offset rate by dilution recovery based microfluidic mobility shift assay
T3 sequence (whole entry): T2 sequence (P52333 whole entry)
Outline: (§2)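 JAK3 inhibition kinetics measured by continuous dilution-recovery in a microfluidic mobility shift format; offset rate (min−1) converted to a recovery T1/2.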

[11] = target: T3, Tyrosine-protein kinase JAK3 (Homo sapiens); experiment: Inhibition of GST tagged human recombinant JAK3 catalytic domain expressed in baculovirus assessed as time taken for inhibition to reverse by 50% by dilution recovery based microfluidic mobility shift assay; outline: as §2
[12] = target: T1, Janus Kinase (JAK); remark: listed apart in the source
[13] = target: Mitogen-activated protein kinase kinase kinase kinase 4 (Homo sapiens) (UniProt O95819); experiment: Inhibition of MAP4K4 (unknown origin) at 1 uM relative to control
Chain of Mitogen-activated protein kinase kinase kinase kinase 4 (Homo sapiens) (O95819 2-1239 limits assumed): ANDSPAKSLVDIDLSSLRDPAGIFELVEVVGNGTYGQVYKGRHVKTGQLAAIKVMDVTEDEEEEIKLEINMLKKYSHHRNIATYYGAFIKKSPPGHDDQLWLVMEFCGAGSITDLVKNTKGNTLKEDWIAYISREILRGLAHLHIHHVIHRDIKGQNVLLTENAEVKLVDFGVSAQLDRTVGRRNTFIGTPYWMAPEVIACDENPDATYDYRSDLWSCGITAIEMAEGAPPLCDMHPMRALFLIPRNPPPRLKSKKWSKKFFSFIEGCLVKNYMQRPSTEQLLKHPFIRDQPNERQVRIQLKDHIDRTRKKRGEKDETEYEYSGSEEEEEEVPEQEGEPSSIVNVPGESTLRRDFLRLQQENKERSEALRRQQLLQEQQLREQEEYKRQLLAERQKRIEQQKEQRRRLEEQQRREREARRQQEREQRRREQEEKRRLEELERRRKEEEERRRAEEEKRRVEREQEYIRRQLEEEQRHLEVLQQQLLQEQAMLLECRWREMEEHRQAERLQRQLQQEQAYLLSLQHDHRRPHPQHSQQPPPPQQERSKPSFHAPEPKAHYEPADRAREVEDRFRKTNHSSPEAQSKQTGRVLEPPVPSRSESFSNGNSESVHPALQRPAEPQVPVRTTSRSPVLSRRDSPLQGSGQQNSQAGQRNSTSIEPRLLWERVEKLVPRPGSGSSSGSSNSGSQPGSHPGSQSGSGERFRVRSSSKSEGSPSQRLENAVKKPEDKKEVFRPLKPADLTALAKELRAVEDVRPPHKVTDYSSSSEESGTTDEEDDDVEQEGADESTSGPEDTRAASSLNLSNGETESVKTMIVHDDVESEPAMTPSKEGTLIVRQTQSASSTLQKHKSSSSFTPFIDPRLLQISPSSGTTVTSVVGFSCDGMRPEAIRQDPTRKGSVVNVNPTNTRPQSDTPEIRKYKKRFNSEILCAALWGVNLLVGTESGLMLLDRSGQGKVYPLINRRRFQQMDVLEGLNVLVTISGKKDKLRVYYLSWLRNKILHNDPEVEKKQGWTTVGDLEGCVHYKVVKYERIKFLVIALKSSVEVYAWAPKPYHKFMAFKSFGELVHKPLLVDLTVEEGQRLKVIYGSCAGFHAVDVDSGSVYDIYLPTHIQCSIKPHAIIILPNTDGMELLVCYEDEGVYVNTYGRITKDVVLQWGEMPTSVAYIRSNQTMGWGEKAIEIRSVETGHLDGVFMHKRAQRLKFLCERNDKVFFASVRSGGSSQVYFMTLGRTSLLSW

[14] = Drug metabolism in human liver microsomes assessed as UGT-mediated compound glucuronidation per mg protein in presence of microsomal activator Brij58 and cofactor UDPGA; format: ADME
Outline: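 Human liver microsomes supplemented with the activator Brij58 and cofactor UDPGA, NADPH omitted, to measure phase II glucuronidation turnover.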

[15] = species on record: Homo sapiens; experiment: Selectivity ratio of IC50 for GST tagged human recombinant JAK3 catalytic domain expressed in baculovirus to IC50 for GST tagged human recombinant JAK1 catalytic domain expressed in baculovirus
Outline: (§3)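 Both IC50s come from the same microfluidic mobility-shift (Caliper) assay with 1 mM ATP. The read-out is inhibition of phosphorylation of a peptide substrate by JAK1, JAK2 or JAK3. Each IC50 is a geometric mean of at least three determinations.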

[16] = species on record: Homo sapiens; experiment: Selectivity ratio of IC50 for GST tagged human recombinant JAK2 catalytic domain expressed in baculovirus to IC50 for GST tagged human recombinant JAK1 catalytic domain expressed in baculovirus; outline: as §3
[17] = target: T1, Janus Kinase (JAK); experiment: Inhibition of JAK in human PBMC assessed as reduction in human recombinant IL-2/ mouse anti-human CD3 stimulated STAT5 phosphorylation at tyrosine residue preincubated for 1 hr followed by IL2/CD3 stimulation after 30 mins by immunofluorescence assay
[18] = target: T1, Janus Kinase (JAK); experiment: Inhibition of JAK in human PBMC assessed as reduction in human recombinant IL-2/ mouse anti-human CD3 stimulated STAT5 phosphorylation at tyrosine residue at 10-fold IC50 preincubated for 1 hr followed by compound washout and subsequent IL2/CD3 stimulation measured after 30 mins by immunofluorescence assay
Outline: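 PBMC wash-out format: cells exposed to compound for 1 h at 10-fold IC50, washed extensively, then pSTAT5 response to IL-2 stimulation followed over time to give a recovery T1/2.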

| pIC50 [1] | pIC50 [2] | IC50 [3] | pIC50 [4] | pIC50 [5] | solubility thermodynamic [6] | T1/2 [7] | solubility [8] | Stability [9] | K [10] | T1/2 [11] | TDI [12] | inhibition [13] | Drug metabolism [14] | Ratio IC50 [15] | Ratio IC50 [16] | IC50 [17] | inhibition [18] | Structure (SMILES) |
| --- | --- | --- | --- | --- | --- | --- | --- | --- | --- | --- | --- | --- | --- | --- | --- | --- | --- | --- |
| 7.16 | 6.54 | 572.7 nM | 6.31 | 7.00 |  |  |  |  |  |  |  |  |  |  |  |  |  | Oc1cccc(-c2ccc3c(-c4nc5ccccc5[nH]4)n[nH]c3c2)c1 |
| 7.57 | 6.41 | 250.3 nM | 6.53 | 7.10 |  |  |  |  |  |  |  |  |  |  |  |  |  | CC(C)c1cc(O)ccc1-c1ccc2c(-c3nc4ccccc4[nH]3)n[nH]c2c1 |
| 7.22 | 6.09 | 277.8 nM | 6.38 | 7.23 | 0.5 µM | 4.5 h |  |  |  |  |  |  |  |  |  |  |  | CCc1cc(O)ccc1-c1ccc2c(C(=O)Nc3ccc(C)nc3)n[nH]c2c1 |
| 9.05 | 8.34 | 10.4 nM | 9.10 | 9.10 | 4.1 µM |  |  |  |  |  |  |  |  |  |  |  |  | CCc1cc(O)ccc1-c1ccc2c(-c3ncc[nH]3)n[nH]c2c1 |
| 9.40 | 8.04 | 10.5 nM | 8.08 | 8.66 |  | 6.5 h | Insoluble | 35 µL/min | 0.006 min⁻¹ | 1.9 h | Active | > 85% | 49 µL/min |  |  |  |  | CCc1cc(O)ccc1-c1ccc2c(-c3nc4ccccc4[nH]3)n[nH]c2c1 |
|  |  |  |  |  |  |  |  |  |  |  |  |  |  | 3 | 5 |  |  | C[C@@H]1CCN(C(=O)CC#N)C[C@@H]1N(C)c1ncnc2[nH]ccc12 |
|  |  | 204.8 nM |  |  |  |  |  |  |  |  |  |  | 46 µL/min |  |  |  |  | CCc1c(-c2ccc3c(-c4nc5ccccc5[nH]4)n[nH]c3c2)ccc(O)c1F |
| 8.01 | 6.36 | 75.4 nM | 6.78 | 7.76 |  |  |  |  |  |  |  |  |  |  |  |  |  | CCCc1cc(O)ccc1-c1ccc2c(-c3nc4ccccc4[nH]3)n[nH]c2c1 |
| 5.56 | < 5.00 | > 10000 nM | < 5.00 | < 5.00 |  |  |  |  |  |  |  |  |  |  |  |  |  | CCc1cc(O)ccc1-c1ccc2c(C(=O)N(C)C)n[nH]c2c1 |
| 8.74 | 7.24 | 30.4 nM | 7.51 | 7.80 |  |  |  | 75 µL/min |  |  |  |  | > 360 µL/min |  |  |  |  | CCc1cc(O)c(F)cc1-c1ccc2c(-c3nc4c([nH]3)CN(Cc3ccccc3)CC4)n[nH]c2c1 |
| 8.12 | 6.10 | 9.1 nM | 6.90 | 7.39 | 14 µM |  |  |  |  |  |  |  |  |  |  |  |  | CCc1cc(O)ccc1-c1ccc2c(C(=O)NC)n[nH]c2c1 |
| 7.43 | 5.79 |  | 6.86 | 6.91 |  |  |  | 82 µL/min |  |  |  |  | < 3.5 µL/min |  |  | 27 nM | inactive | C[C@@H]1CCN(C(=O)N2CCCC2)C[C@@H]1N(C)c1ncnc2[nH]ccc12 |
| 8.64 | 6.02 |  | 7.47 | 7.67 | 20 µg/mL |  |  | 131 µL/min | 0.024 min⁻¹ | 0.467 h |  |  | > 200 µL/min |  |  | 343 nM | inactive | C[C@@H]1CCN(C(=O)N2CC[C@@H](S(=O)(=O)c3cccc(O)c3)C2)C[C@@H]1N(C)c1ncnc2[nH]ccc12 |
| 8.89 | 7.60 | 39.1 nM | 8.89 | 8.25 |  |  |  | 18 µL/min |  |  |  |  | 7.3 µL/min |  |  |  |  | CCc1cc(O)ccc1-c1ccc2c(-c3nc4c([nH]3)CN(S(C)(=O)=O)CC4)n[nH]c2c1 |
|  |  |  |  |  |  |  |  |  |  |  |  |  | 17 µL/min |  |  |  |  | CCc1cc(O)ccc1-c1ccc2c(-c3nc4c([nH]3)CCN(C(=O)c3cnc(N5CCCCC5)cn3)C4)n[nH]c2c1 |
| 8.77 | 7.26 | 19.1 nM | 8.37 | 8.38 | 15 µM |  |  |  |  |  |  |  |  |  |  |  |  | CCc1cc(O)ccc1-c1ccc2c(C(N)=O)n[nH]c2c1 |
| 9.10 | 7.82 | 47.9 nM | 7.78 | 8.10 |  | 3.5 h |  |  |  |  |  |  | > 360 µL/min |  |  |  |  | CCc1cc(O)c(F)cc1-c1ccc2c(-c3nc4ccccc4[nH]3)n[nH]c2c1 |
| 8.68 | 7.70 | 18.6 nM | 8.54 | 8.19 | 10 to 20 µM |  |  | 56 µL/min |  |  |  |  | < 1.9 µL/min |  |  |  |  | CCc1cc(O)ccc1-c1ccc2c(-c3nc4c([nH]3)CN(C)CC4)n[nH]c2c1 |
| 9.30 | 7.64 | 4.5 nM | 8.15 | 8.48 | 10 to 20 µM |  |  | 42 µL/min |  |  |  |  | 5.5 µL/min |  |  |  |  | CCc1cc(O)ccc1-c1ccc2c(-c3nc4c([nH]3)CN(C(C)=O)CC4)n[nH]c2c1 |
| > 10.00 | 9.10 | 35 nM | 8.77 | 9.52 |  |  |  | 48 µL/min |  |  |  |  | 37 µL/min |  |  |  |  | CCc1cc(O)c(F)cc1-c1ccc2c(-c3nc4c([nH]3)CCN(C(=O)c3ccc(F)cc3)C4)n[nH]c2c1 |
